Assay results published in ChEMBL document CHEMBL3763100, “Structure-guided design of new indoles as negative allosteric modulators (NAMs) of N-methyl-D-aspartate receptor (NMDAR) containing GluN2B subunit” (Bioorg Med Chem, 2016).
pIC50: −log10 of the molar value. Activity calls are given as the source filed them. No cut-off for these calls is given here.

Key:
[1] = target: Glutamate receptor ionotropic, NMDA 2B (Rattus norvegicus) (UniProt Q00960); experiment: Displacement of [3H]ifenprodil from Wistar rat cerebral cortex GluN2B receptor at 0.1 uM after 120 mins relative to control; type: tissue-based
Glutamate receptor ionotropic, NMDA 2B (Rattus norvegicus), sequence (Q00960 27-1482 limits assumed): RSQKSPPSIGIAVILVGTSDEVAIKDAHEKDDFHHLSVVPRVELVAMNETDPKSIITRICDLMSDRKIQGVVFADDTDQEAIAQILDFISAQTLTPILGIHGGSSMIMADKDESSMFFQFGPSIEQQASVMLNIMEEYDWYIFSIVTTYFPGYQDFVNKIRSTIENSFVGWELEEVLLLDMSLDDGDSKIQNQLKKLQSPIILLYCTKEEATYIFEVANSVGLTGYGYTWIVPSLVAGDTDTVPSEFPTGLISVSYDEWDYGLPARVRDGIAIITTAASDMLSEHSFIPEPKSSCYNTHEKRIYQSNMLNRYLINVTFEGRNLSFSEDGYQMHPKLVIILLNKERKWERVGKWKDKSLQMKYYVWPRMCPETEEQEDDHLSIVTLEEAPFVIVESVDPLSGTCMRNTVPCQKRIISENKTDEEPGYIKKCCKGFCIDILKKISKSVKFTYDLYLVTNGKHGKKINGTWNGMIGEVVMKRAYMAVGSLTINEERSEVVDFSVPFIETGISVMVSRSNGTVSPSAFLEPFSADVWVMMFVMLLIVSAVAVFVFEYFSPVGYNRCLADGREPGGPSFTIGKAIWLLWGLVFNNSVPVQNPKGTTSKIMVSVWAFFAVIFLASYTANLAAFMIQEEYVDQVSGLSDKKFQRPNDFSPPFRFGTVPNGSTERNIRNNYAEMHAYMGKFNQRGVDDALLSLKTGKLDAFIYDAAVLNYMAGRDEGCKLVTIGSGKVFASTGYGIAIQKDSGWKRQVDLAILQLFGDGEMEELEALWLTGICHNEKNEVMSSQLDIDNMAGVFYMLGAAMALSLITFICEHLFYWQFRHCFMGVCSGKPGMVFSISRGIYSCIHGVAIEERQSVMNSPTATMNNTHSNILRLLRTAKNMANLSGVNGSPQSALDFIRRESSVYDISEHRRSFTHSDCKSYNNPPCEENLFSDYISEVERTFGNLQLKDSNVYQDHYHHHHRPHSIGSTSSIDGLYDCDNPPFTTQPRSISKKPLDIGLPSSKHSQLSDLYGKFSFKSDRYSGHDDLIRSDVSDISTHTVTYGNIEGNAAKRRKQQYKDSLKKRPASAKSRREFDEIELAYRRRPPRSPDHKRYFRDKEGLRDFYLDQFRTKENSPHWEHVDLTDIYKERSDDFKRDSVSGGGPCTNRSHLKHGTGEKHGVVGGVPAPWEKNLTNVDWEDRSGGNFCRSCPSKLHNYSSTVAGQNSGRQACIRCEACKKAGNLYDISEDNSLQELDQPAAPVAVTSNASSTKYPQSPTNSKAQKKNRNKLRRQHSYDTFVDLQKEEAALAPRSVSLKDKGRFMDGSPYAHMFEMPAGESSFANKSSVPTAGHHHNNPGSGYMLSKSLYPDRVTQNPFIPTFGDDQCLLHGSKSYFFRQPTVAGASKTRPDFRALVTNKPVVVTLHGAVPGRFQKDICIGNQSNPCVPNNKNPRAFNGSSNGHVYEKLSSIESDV
Summary of the method: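 Male Wistar-derived rat cerebral cortex membranes (175 ± 25 g rats) in Tris-HCl pH 7.4. […] Filtration, washing and counting followed. Test compounds were run at three concentrations in duplicate, with 0.1 μM used for % inhibition.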

[2] = target: Glutamate receptor ionotropic, NMDA 2B (Rattus norvegicus, UniProt Q00960); experiment: Displacement of [3H]ifenprodil from Wistar rat cerebral cortex GluN2B receptor after 120 mins; type: tissue-based
Glutamate receptor ionotropic, NMDA 2B, sequence (Q00960 whole entry): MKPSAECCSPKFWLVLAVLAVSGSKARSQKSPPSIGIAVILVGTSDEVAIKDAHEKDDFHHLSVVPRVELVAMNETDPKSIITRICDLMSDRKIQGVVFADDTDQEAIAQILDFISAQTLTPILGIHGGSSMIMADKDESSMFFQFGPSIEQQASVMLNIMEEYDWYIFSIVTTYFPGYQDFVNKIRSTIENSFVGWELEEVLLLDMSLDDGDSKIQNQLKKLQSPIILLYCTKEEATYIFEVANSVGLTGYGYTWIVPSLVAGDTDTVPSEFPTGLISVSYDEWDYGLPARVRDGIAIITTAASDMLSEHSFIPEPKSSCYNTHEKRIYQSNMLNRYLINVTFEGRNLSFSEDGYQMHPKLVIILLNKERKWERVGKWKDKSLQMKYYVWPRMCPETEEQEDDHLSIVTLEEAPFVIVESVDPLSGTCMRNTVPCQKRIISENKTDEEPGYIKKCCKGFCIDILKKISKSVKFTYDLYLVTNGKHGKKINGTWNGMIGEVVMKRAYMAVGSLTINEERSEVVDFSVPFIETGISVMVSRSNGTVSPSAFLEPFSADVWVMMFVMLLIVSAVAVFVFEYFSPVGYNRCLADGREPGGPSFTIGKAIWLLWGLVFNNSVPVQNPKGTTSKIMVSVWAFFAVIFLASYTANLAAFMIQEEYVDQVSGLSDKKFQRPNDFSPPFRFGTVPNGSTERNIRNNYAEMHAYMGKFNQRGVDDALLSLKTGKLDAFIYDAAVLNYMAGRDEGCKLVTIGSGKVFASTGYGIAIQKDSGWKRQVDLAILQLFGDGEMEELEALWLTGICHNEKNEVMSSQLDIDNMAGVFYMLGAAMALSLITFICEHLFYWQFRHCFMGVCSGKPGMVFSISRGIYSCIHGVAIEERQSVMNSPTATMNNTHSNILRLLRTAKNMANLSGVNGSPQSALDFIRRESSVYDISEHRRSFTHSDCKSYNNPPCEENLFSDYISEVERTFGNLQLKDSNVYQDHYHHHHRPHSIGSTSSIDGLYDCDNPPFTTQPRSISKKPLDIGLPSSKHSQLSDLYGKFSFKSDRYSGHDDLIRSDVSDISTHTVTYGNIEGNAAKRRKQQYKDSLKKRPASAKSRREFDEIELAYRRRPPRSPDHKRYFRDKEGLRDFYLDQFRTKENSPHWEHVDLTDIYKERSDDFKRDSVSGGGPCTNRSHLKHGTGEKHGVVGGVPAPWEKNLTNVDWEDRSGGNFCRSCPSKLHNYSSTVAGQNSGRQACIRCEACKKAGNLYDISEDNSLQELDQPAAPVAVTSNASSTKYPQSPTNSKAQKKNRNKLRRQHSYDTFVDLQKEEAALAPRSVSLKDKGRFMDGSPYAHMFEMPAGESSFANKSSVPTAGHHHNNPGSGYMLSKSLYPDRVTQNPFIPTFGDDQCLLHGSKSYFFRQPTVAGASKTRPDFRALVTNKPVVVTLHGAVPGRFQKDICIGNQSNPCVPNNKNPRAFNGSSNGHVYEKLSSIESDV

Mus musculus = experiment: Anticonvulsant activity in DBA/2 mouse assessed as prevention of audiogenic seizures at 100 umol/kg, ip administered 30 mins prior to testing; type: functional, organism-based
Summary of the method: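 DBA/2 mice genetically prone to sound-induced seizures (8-12 g, 22-25 days old), groups of 10 of either sex. Dosed ip in fresh 50% DMSO/50% sterile saline, or vehicle alone. After 30 min, 60 s habituation under a dome, then auditory stimulus (12-16 kHz, 109 dB) for 60 s or until tonic extension. Latency to and incidence of wild running, clonus, tonic phases were scored; incidence compared by Fisher's exact test.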

[3] = target: Glutamate receptor ionotropic, NMDA 2B (Rattus norvegicus) (UniProt Q00960); experiment: Displacement of [3H]ifenprodil from Wistar rat cerebral cortex GluN2B receptor at 0.1 uM relative to control

Structure (SMILES)	inhibition [1] [%]	pIC50 [2]	inhibition [3] [%]	Activity (Mus musculus)
COc1ccc(CC2CCN(CC(=O)c3c[nH]c4ccc(O)cc34)CC2)cc1	16	5.89	–	–
O=C(CN1CCC(Oc2ccccc2)CC1)c1c[nH]c2ccc(O)cc12	9	–	–	–
Cc1ccc(CC2CCN(CC(=O)c3c[nH]c4ccc(O)cc34)CC2)cc1C	< 5	5.48	–	–
Oc1ccc2[nH]cc(CCN3CCC(Cc4ccccc4)CC3)c2c1	42	–	–	–

Further lines, with some results ahead:

inhibition [1] [%]	pIC50 [2]	inhibition [3] [%]	Structure (SMILES)	Activity (Mus musculus)
5	–	–	O=C(Cc1c[nH]c2ccc(O)cc12)N1CCC(Cc2ccccc2)CC1	–
66	7.08	–	Cc1ccc(CC2CCN(CC(=O)c3c[nH]c4ccc(O)cc34)CC2)cc1	inactive
75	7.15	–	CCc1ccc(CC2CCN(CC(=O)c3c[nH]c4ccc(O)cc34)CC2)cc1	inactive
–	–	75	O=C(CN1CCC(Cc2ccccc2)CC1)c1c[nH]c2ccc(O)cc12	–
19	–	–	O=C(Cc1c[nH]c2ccc(O)cc12)N1CCC(Cc2ccc(F)cc2)CC1	–
